From ChEMBL document CHEMBL1124938, “Antihypertensive dihydropyridines with 1,4,4-trisubstitution” (1990)

Experiments:
Rattus norvegicus [1] = assay: Antihypertensive effects in conscious, unrestrained, spontaneously hypertensive rats after 30 mg/kg i.p. administration.; assay type: functional; details: route intraperitoneal
Summary of the method: (§1)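 SHR housed singly with free access to tap water, overnight recovery before testing. Compound suspended in 1% methylcellulose, given once ip at 30 mg/kg or by oral gavage at 100 mg/kg (n = 3); concurrent controls (n = 3) got 1 mL vehicle by same route. MAP recorded continuously 24 h; value is maximum change from concurrent control, mean ± SEM.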

Rattus norvegicus [2] = assay: Antihypertensive effects in conscious, unrestrained, spontaneously hypertensive rats after 100 mg/kg p.o. administration.; assay type: functional; details: route oral; summary of the method: as §1
Rattus norvegicus [3] = assay: Total antihypertensive activity was obtained from the area between compound and control MAP (mean arterial pressure) curves, after (ip) 30 mg/kg administration in spontaneously hypertensive rats (SHR).; assay type: functional, Artery
Summary of the method: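 SHR dosed once ip at 30 mg/kg in 1% methylcellulose suspension (n = 3), with vehicle-dosed concurrent controls (n = 3). MAP recorded continuously over 24 h; time points 0, 0.25, 0.5, 1, 2, 4, 6, 12, 18 and 24 h used. Value is area between drug and control MAP curves, in mmHg × h.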

SMILES	Max change in blood pressure (Rattus norvegicus [1]) [mmHg]	Max change in blood pressure (Rattus norvegicus [2]) [mmHg]	Antihypertensive activity (Rattus norvegicus [3]) [mmHg·h]	Activity (Rattus norvegicus [3]) [mmHg·h]
CC1(C)C=CN(C(=O)Nc2ccccc2)C=C1	-24	-15		
CC1(C)C=CN(C(=O)c2ccccc2)C=C1	-21	-27	210	
CNC(=O)N1C=CC(C)(C)C=C1	-34	-41		
COC(=O)CCCN1C=CC(c2ccc(OC)cc2)(c2ccc(OC)cc2)C=C1	11	-21		
CN(C)CCN1C=CC(C)(C)C=C1	-32	-10	281	
CC1(C)C=CN(C(=O)c2cccnc2)C=C1	-19	-26	291	
CC1(C)C=CN(/C(=N/c2ccccc2)N2CCCC2)C=C1.O=C(O)/C=C\C(=O)O	27	19		
COC(=O)C1=C(C)NC(C)=C(C(=O)OC)C1c1ccccc1[N+](=O)[O-] [NIFEDIPINE]	-71	-68		
Cc1csc(N2C=CC(C)(C)C=C2)n1	14	-21		
CN(C)CC(=O)N1C=CC(C)(C)C=C1.O=C(O)/C=C\C(=O)O	-52	-39		132
COC(=O)CCCCN1C=CC(C)(C)C=C1	-58	-11		943
CC1(C)C=CN(C(=O)c2ccc[nH]2)C=C1	6	-7		
COC(=O)CCN1C=CC(C)(C)C=C1	-71	-19		1360
COC(=O)CCCN1C=CC(C)(C)C=C1	-42	-45		696
CNC(=O)N1C=CC(c2ccccc2)(c2ccccc2)C=C1	17	-11		
COc1ccc(CC(=O)N2C=CC(C)(C)C=C2)cc1OC	-21	23		
CN(C)CCN1C=CC(c2ccccc2)(c2ccccc2)C=C1	-30	-14		
O=C(c1ccccc1)N1C=CC(c2ccccc2)(c2ccccc2)C=C1	11	12		
COc1ccc(CCN2C=CC(c3ccccc3)(c3ccccc3)C=C2)cc1OC	-7	-7		
CN(C)CC(=O)N1C=CC(c2ccccc2)(c2ccccc2)C=C1.Cl	-29	-12	362	
CC1(C)C=CN(C(=O)C(c2ccccc2)c2ccccc2)C=C1	-9	-6		
